pIC50: −log10 of the molar value. Activity calls are given as the source filed them. The calls are words filed in the database; no cut-off is given here.
Columns and labels:
Danio rerio [1] = organism: Danio rerio; experiment: Modulation of neurological behavior in zebrafish assessed as effect on touch response by high-throughput screening; format: functional, organism-based
Summary of the method: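 Zebrafish embryos were raised in E3 medium buffered with 10 mM HEPES, in the dark at 28 °C. At 28 hpf, groups of 8–10 were placed in 96-well plates, then kept dark at 25 °C during chemical treatment. After the photomotor assay, each animal was touched with a fine plastic probe and observed under a dissecting microscope. Wells were scored normal, toxic, sedative (no touch response but healthy heartbeat and circulation) or other.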

[2] = Ratio of pargyline IC50 to compound IC50 for MAO
[3] = Inhibition of MAO by plate-reader assay
Danio rerio [4] = organism: Danio rerio; experiment: Modulation of neurological behavior in zebrafish assessed as prolongation of high intensity light-induced motor response at 10 to 100 uM by photomotor response assay; format: functional, organism-based
Summary of the method: (§1)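 Zebrafish embryos were raised in E3 medium buffered with 10 mM HEPES, in the dark at 28 °C. At 28 hpf, 8–10 per well went into 96-well plates, held dark at 25 °C for chemical treatment. For each well, 1000 video frames were recorded at 33 fps, with light stimuli. A motion index was computed from frame-to-frame pixel-intensity differences. Q1 and Q3 of this index over seven time periods gave fourteen pseudo z-scores versus control wells.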

Acetylcholinesterase [5] = target: Acetylcholinesterase (Danio rerio, UniProt Q9DDE3); experiment: Inhibition of AChE in zebrafish embryo
Acetylcholinesterase [6] = target: T1, Acetylcholinesterase (Homo sapiens, UniProt P22303); experiment: Inhibition of AChE at 10 uM
Danio rerio [7] = organism: Danio rerio; experiment: Psychostimulant activity in zebrafish assessed as increase in high intensity light-induced motor response at < 10 uM by photomotor response assay; format: functional, organism-based; summary of the method: as §1
Danio rerio [8] = organism: Danio rerio; experiment: Psychostimulant activity in zebrafish assessed as increase in high intensity light-induced motor response at 10 to 100 uM by photomotor response assay; format: functional, organism-based; summary of the method: as §1
Danio rerio [9] = organism: Danio rerio; experiment: Anxiolytic activity in zebrafish assessed as decrease in high intensity light-induced motor behavior at <10 uM by photomotor response assay; format: functional, organism-based
Summary of the method: (§2)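 Embryos raised in HEPES (10 mM)-buffered E3 in the dark at 28 °C, then distributed at 28 hpf in groups of 8–10 per well of 96-well plates in E3 and held in the dark at 25 °C for chemical exposure. Light pulses were delivered while 1000 video frames were recorded at 33 fps. Motion index quartiles (Q1, Q3) in seven time periods were converted to pseudo z-scores against control wells.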

Danio rerio [10] = organism: Danio rerio; experiment: Toxicity in zebrafish assessed as mortality at 100 uM; format: organism-based; conditions: in vivo
Summary of the method: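 Embryos were treated in 96-well plates, 8–10 per well, then scored after the photomotor assay under a dissecting microscope. Scoring covered developmental retardation, morphological defects, heart morphology, rate and circulation, response to touch with a fine plastic probe, and overall appearance. Wells were classed as normal, toxic, sedative or other.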

Danio rerio [11] = organism: Danio rerio; experiment: Anxiolytic activity in zebrafish assessed as decrease in high intensity light-induced motor behavior at 10 to 100 uM by photomotor response assay; format: functional, organism-based; summary of the method: as §2
[12] = Inhibition of MAO at 10 uM by plate-reader assay
Danio rerio [13] = organism: Danio rerio; experiment: Modulation of neurological behavior in zebrafish assessed as robist increase in high intensity light-induced motor response at 10 to 100 uM by photomotor response assay; format: functional, organism-based; summary of the method: as §2
Danio rerio [14] = organism: Danio rerio; experiment: Modulation of neurological behavior in zebrafish assessed as robist increase in high intensity light-induced motor response at < 10 uM by photomotor response assay; format: functional, organism-based; summary of the method: as §2
Danio rerio [15] = organism: Danio rerio; experiment: Modulation of neurological behavior in zebrafish assessed as prolongation of high intensity light-induced motor response at < 10 uM by photomotor response assay; format: functional, organism-based; summary of the method: as §1
Acetylcholinesterase [16] = target: T1, Acetylcholinesterase; experiment: Inhibition of AChE

T1 sequence (P22303 whole entry): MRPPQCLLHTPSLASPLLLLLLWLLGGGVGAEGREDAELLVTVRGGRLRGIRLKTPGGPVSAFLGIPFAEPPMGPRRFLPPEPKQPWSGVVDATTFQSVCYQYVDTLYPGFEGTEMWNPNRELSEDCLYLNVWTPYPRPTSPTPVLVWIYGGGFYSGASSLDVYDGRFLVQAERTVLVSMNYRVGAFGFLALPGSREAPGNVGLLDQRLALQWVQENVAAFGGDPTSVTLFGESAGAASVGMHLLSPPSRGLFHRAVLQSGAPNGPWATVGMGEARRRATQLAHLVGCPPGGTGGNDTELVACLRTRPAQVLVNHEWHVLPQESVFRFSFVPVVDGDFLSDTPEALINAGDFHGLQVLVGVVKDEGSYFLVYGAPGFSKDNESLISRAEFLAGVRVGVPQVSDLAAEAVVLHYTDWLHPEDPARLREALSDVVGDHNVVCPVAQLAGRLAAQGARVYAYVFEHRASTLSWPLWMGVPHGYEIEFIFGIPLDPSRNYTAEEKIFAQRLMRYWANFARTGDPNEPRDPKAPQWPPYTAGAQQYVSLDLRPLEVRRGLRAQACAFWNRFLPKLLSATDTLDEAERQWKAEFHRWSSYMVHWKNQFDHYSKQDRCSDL
Sequence of Acetylcholinesterase (Danio rerio, UniProt Q9DDE3) (Q9DDE3 whole entry): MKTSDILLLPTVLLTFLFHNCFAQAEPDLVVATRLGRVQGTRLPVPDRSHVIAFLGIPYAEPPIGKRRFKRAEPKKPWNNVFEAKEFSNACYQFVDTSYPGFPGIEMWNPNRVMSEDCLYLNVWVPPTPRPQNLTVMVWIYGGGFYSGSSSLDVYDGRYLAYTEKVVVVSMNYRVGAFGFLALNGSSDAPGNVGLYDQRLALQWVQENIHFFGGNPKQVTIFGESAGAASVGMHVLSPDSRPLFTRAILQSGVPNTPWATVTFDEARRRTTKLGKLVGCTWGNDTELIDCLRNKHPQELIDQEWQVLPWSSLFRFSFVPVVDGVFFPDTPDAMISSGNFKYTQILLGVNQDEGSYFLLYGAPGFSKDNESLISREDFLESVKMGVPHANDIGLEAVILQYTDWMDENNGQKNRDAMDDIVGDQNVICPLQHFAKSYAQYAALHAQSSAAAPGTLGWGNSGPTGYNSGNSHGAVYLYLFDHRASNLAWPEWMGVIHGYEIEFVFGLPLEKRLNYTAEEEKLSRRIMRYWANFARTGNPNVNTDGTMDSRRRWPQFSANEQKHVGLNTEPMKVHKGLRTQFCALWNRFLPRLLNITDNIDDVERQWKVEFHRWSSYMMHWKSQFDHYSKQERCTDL

## CNC[C@H](O)c1ccc(O)c(O)c1
Danio rerio [1]
  Activity: Active

## CC(C)(C)OC(=O)NCCC(=O)Oc1cc2oc(=O)c3c(c2cc1Cl)CCC3
[2]
  Ratio IC50: 100
[3]
  pIC50: 6.00

## Cc1cc2c(OCC(CNC(C)(C)C)OC(=O)c3ccccc3)cccc2[nH]1 (centres undefined)
Danio rerio [4]
  Activity: Active

## COC(=O)c1ccc(COc2cc(C)ccc2C(=O)Oc2ccc3c4c(c(=O)oc3c2)CCCC4)o1
[2]
  Ratio IC50: 100

## O=C1c2ccccc2-c2nc3ncnn3c(-c3ccccc3Cl)c21
Acetylcholinesterase [5]
  pIC50: 6.30
Danio rerio [1]
  Activity: Active
Acetylcholinesterase [6]
  inhibition: inactive

## CNC(=O)Oc1ccc2c(c1)[C@]1(C)CCN(C)[C@@H]1N2C
Danio rerio [1]
  Activity: Active

## CC(C)(C)NCC(O)c1cc(Cl)c(N)c(Cl)c1 (centres undefined)
Danio rerio [1]
  Activity: Active

## CC(C)NCC(O)c1ccc(O)c(O)c1 (centres undefined)
Danio rerio [1]
  Activity: Active
Danio rerio [7]
  Activity: inactive
Danio rerio [8]
  Activity: Active
Danio rerio [9]
  Activity: inactive

## C[C@]12CC[C@H](O)C[C@H]1CC[C@@H]1[C@@H]2CC[C@]2(C)[C@@H](C3=CC(=O)OC3)CC[C@]12O [DIGITOXIGENIN]
Danio rerio [10]
  Activity: Toxic
Danio rerio [1]
  Activity: Active

## C#CCN(C)Cc1ccccc1
Danio rerio [1]
  Activity: Active

## CN1C(=O)CN=C(c2ccccc2)c2cc(Cl)ccc21
Danio rerio [1]
  Activity: Active
Danio rerio [9]
  inhibition: inactive
Danio rerio [11]
  inhibition: Active

## CC(=O)CC(c1ccccc1)c1c(O)c2ccccc2oc1=O (centres undefined)
[12]
  inhibition: inactive
Danio rerio [1]
  Activity: Active

## O=C(CNC(=O)OCc1ccccc1)Oc1cc2oc(=O)c3c(c2cc1Cl)CCC3
[12]
  inhibition: 0%
[2]
  Ratio IC50: 100

## O=[N+]([O-])c1ccc2nc(N3CCNCC3)ccc2c1
Danio rerio [1]
  Activity: Active
Danio rerio [13]
  Activity: Active
Danio rerio [14]
  Activity: inactive

## O=C(Oc1ccc2c3c(c(=O)oc2c1)CCCC3)c1ccccc1
Danio rerio [1]
  Activity: Active

## CN1[C@@H]2CC[C@H]1C[C@@H](OC(=O)C(CO)c1ccccc1)C2 (some centres undefined)
Danio rerio [4]
  Activity: Active

## CN1CCc2cccc3c2[C@H]1Cc1ccc(O)c(O)c1-3
Danio rerio [1]
  Activity: Active
Danio rerio [4]
  Activity: Active
Danio rerio [15]
  Activity: inactive

## CC(C)(C)OC(=O)NCCC(=O)Oc1cc2oc(=O)c3c(c2cc1Cl)CCCC3
[2]
  Ratio IC50: 100
[3]
  pIC50: 5.00

## C[n+]1ccccc1C=NO
Danio rerio [4]
  Activity: Active

## CC(C)(C)OC(=O)NCC(=O)Oc1cc2oc(=O)c3c(c2cc1Cl)CCC3
[2]
  Ratio IC50: 100
[3]
  pIC50: 6.30

## O=C(CCCN1C(=O)c2ccccc2C1=O)N1CCCCCC1
Danio rerio [1]
  Activity: Active
Acetylcholinesterase [16]
  pIC50: 6.30
